Screens deposited in PubChem BioAssay by Johns Hopkins Ion Channel Center.
MrgX1 antagonist: antagonists of human MrgX1 receptor | Q96LB2 | AID 588676 | 310,000 compounds, 1.3% hits | MRGX1-HEK293 calcium flux, Fluo-4, BAM8-22 antagonism; active compounds read low | B-score at 10 µM;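 active = calcium-response B-score plate-corrected more than 3 library SD below zero, starting fluorescence within 5 deviations, no agonist response on first addition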;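 note: peak minus trough fluorescence over baseline after final BAM8-22 challenge near maximal dose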
Target sequence (Q96LB2 whole entry, looked up): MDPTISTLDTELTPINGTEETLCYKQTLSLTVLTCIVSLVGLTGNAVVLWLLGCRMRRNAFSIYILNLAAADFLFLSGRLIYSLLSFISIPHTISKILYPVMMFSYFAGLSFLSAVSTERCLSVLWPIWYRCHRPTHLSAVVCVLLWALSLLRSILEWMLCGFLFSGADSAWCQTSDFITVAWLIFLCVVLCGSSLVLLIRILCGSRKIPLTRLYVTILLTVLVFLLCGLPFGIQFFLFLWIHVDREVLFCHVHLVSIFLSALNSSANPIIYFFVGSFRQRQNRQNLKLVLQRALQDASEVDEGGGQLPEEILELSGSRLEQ
RGS4 act: potentiators or activators of RGS4; HEK293 M3R/inducible RGS4, carbachol calcium flux Fluo4; active compounds read low; 310,000 compounds, 0.92% hits; B-score at 10 µM;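 active = B-score of the integrated calcium signal more than 4 SD below the library mean, with starting fluorescence not abnormally high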;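 note: negative B-score means reduced calcium response which marks RGS4 activation or potentiation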
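Assay system: HEK293 FlpIn-TREx cells, stable M3R, doxycycline-inducible RGS4 / Probe or stimulus: carbachol, ECmax concentration / Times: overnight RGS4 induction, 30 min dye load 37 °C, 20 min compound RT / Signal: kinetic calcium fluorescence imaging with Fluo4-AM dye, 2 µM / Measure: Agonist-evoked peak-minus-minimum fluorescence over baseline, integrated ratio, B score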
RGS4 block: inhibitors of human RGS4; P49798; HEK293 M3R/RGS4 inducible, Fluo-4 calcium flux; active compounds read high; triggered by carbachol at its EC20; B-score at 10 µM; 310,000 compounds, 0.45% hits; AID 463165;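 active = B-score, a plate-corrected calcium signal, over three deviations above library mean, with baseline fluorescence within five deviations of library mean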;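 note: RGS4 expression induced by doxycycline in cells with stable M3 receptor; B-score is computed from the integrated fluorescence ratio over baseline after carbachol; higher B-score means a larger calcium signal and so more RGS4 inhibition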
Target sequence (P49798 whole entry, looked up): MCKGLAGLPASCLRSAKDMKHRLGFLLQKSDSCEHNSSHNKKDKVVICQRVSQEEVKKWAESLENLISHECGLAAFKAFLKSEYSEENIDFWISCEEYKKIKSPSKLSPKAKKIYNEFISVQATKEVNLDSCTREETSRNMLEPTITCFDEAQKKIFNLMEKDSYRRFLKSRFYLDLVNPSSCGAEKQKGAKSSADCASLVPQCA
MrgX1 agonist: activates human MrgX1 receptor signaling; Q96LB2; B-score at 10 µM; 310,000 compounds, 0.44% hits; MrgX1-HEK293 cells, Fluo-4 calcium fluorescence, agonist mode; active compounds read high;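 active = calcium response B-score plate-corrected fluorescence ratio at least 3 library SD, with starting fluorescence B-score inside 5 SD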
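Test system: HEK293 cells stably expressing human MrgX1 receptor; Input: fifteen thousand cells per well; Dosing: compound delivered in addition one of three; Schedule: overnight seeding, then 1 h dark dye loading; Technique: Fluo-4 NW calcium fluorescence; Measure: B-scored fluorescence response ratio; Controls: positive and negative controls per plate.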
MrgX1 PAM: human MrgX1 positive allosteric modulation, primary screen; Q96LB2; MrgX1-HEK293, Fluo-4 calcium flux, FDSS; active compounds read high; B-score at 10 µM; 310,000 compounds, 0.63% hits; AID 588675;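 active = plate-corrected calcium response at least 3 library SD above typical, normal starting fluorescence, not activating the receptor alone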;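 note: compound read alongside a low EC10 to EC30 dose of BAM8-22 agonist; peak minus trough fluorescence over baseline measured at the second addition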
An asterisk follows results filed as active. The list is not random: actives were taken first. Their share in the collection is about 3.5%.

Results for COc1cccc(CNC(=O)C2CCN(c3nnc(N4CCCC4=O)s3)CC2)c1 ?
MrgX1 antagonist: inactive; RGS4 act: inactive; RGS4 block: inactive; MrgX1 agonist: inactive; MrgX1 PAM: inactive

Results for O=S(=O)(NCc1cn2ccsc2n1)c1cccs1 ?
MrgX1 antagonist: inactive; RGS4 act: inactive; RGS4 block: inactive; MrgX1 agonist: inactive; MrgX1 PAM: inactive

Results for COCCNC(=S)N1CCc2cc(OC)c(OC)cc2C1c1cccs1 (stereo not drawn) ?
MrgX1 antagonist: inactive; RGS4 act: inactive; RGS4 block: inactive; MrgX1 agonist: inactive; MrgX1 PAM: inactive

Results for CCN(CC)S(=O)(=O)c1ccc(Cl)c(NC(=O)c2cc(Cl)cc(Cl)c2)c1 ?
MrgX1 antagonist: inactive; RGS4 act: inactive; RGS4 block: inactive; MrgX1 agonist: inactive; MrgX1 PAM: inactive

How did COCCN1CCN(C(=O)c2ccc3nc(Cc4ccc(OC)c(OC)c4)oc3c2)CC1 do in these assays?
MrgX1 antagonist: -5.9*; RGS4 act: inactive; RGS4 block: inactive; MrgX1 agonist: inactive; MrgX1 PAM: inactive

What do the screens show for `O=C(NCC1CCCO1)c1nn2c(C(F)(F)F)cc(-c3cc(Br)cs3)nc2c1Br` (stereo not drawn)?
MrgX1 antagonist: inactive; RGS4 act: inactive; RGS4 block: inactive; MrgX1 agonist: 33*; MrgX1 PAM: inactive

What do the screens show for `CC(=O)/C(N=Nc1cc2c(c([N+](=O)[O-])c1C)C(C)(C)CC2(C)C)=C(\C)O`?
MrgX1 antagonist: inactive; RGS4 act: inactive; RGS4 block: inactive; MrgX1 agonist: inactive; MrgX1 PAM: 9.4*

What do the screens show for `CN(C)CCCN(Cc1ccccc1)C(=S)Nc1ccc(SC(F)F)cc1`?
MrgX1 antagonist: inactive; RGS4 act: -7.3*; RGS4 block: inactive; MrgX1 agonist: inactive; MrgX1 PAM: inactive

Results for CC(=O)c1cc(CC=C(C)C)c(O)c(CC=C(C)C)c1O ?
MrgX1 antagonist: inactive; RGS4 act: inactive; RGS4 block: inactive; MrgX1 agonist: inactive; MrgX1 PAM: inactive

What do the screens show for `COC(=O)CSc1nnc(CNC(=O)c2ccc(OC)c(OC)c2)n1C`?
MrgX1 antagonist: inactive; RGS4 act: inactive; RGS4 block: inactive; MrgX1 agonist: inactive; MrgX1 PAM: inactive

How did O=C(O)c1ccccc1-c1ccccc1C(=O)Nc1ccc(-c2nc3cc(Cl)ccc3o2)cc1 do in these assays?
MrgX1 antagonist: -5.6*; RGS4 act: inactive; RGS4 block: inactive; MrgX1 agonist: inactive; MrgX1 PAM: inactive

Results for CCCCn1c(-c2ccc([N+](=O)[O-])cc2)n[nH]c1=S ?
MrgX1 antagonist: inactive; RGS4 act: -10*; RGS4 block: inactive; MrgX1 agonist: inactive; MrgX1 PAM: inactive

How did COc1nc(N(c2ccccc2)c2ccccc2)nc(-n2ccnc2)n1 do in these assays?
MrgX1 antagonist: inactive; RGS4 act: inactive; RGS4 block: inactive; MrgX1 agonist: inactive; MrgX1 PAM: 12*

Results for CCOC(=O)C1CCN(C2=NC(=O)/C(=C/c3ccc(Cl)cc3)S2)CC1 ?
MrgX1 antagonist: inactive; RGS4 act: inactive; RGS4 block: inactive; MrgX1 agonist: inactive; MrgX1 PAM: inactive

What do the screens show for `C=CCNCCCCOc1ccc(C)cc1[N+](=O)[O-]`?
MrgX1 antagonist: inactive; RGS4 act: inactive; RGS4 block: inactive; MrgX1 agonist: inactive; MrgX1 PAM: inactive

What do the screens show for `COc1cc(NC(=O)COC(=O)[C@@H]2CCCN2S(=O)(=O)c2ccc(Cl)cc2)cc(OC)c1OC`?
MrgX1 antagonist: inactive; MrgX1 agonist: inactive; MrgX1 PAM: 8.9*

What do the screens show for `Nc1ccc(N=Nc2ccccc2)c2cccnc12`?
MrgX1 antagonist: inactive; RGS4 act: inactive; RGS4 block: 5*; MrgX1 agonist: inactive; MrgX1 PAM: inactive

Results for CCCCN1C2=C(C(=O)CC(C)(C)C2)C(c2ccccc2)C2=C1c1ccccc1C2=O (stereo not drawn) ?
MrgX1 antagonist: inactive; RGS4 act: inactive; RGS4 block: inactive; MrgX1 agonist: inactive; MrgX1 PAM: inactive

What do the screens show for `CC(Sc1n[nH]c(-c2ccccc2)n1)C(=O)c1c(N)n(C)c(=O)n(C)c1=O` (stereo not drawn)?
MrgX1 antagonist: inactive; RGS4 act: inactive; RGS4 block: inactive; MrgX1 agonist: inactive; MrgX1 PAM: inactive

What do the screens show for `CCOc1ccccc1C1c2[nH]c3ccccc3c2C[C@H]2C(=O)N(C3CC3)CC(=O)N12` (stereo partly drawn)?
MrgX1 antagonist: inactive; RGS4 act: inactive; RGS4 block: inactive; MrgX1 agonist: inactive; MrgX1 PAM: inactive

How did O=C(c1ccncc1)N1N=C(c2ccc(Br)cc2)CC1c1ccccc1O (stereo not drawn) do in these assays?
MrgX1 antagonist: inactive; RGS4 act: inactive; RGS4 block: inactive; MrgX1 agonist: inactive; MrgX1 PAM: inactive

How did COc1ccc(CNS(=O)(=O)c2c(C(=O)N3CCCCCC3)c(C)n(C)c2C)cc1 do in these assays?
MrgX1 antagonist: inactive; RGS4 act: inactive; RGS4 block: inactive; MrgX1 agonist: inactive; MrgX1 PAM: inactive

How did O=C(NC1CCCCC1)c1ccc(Cn2cc(Cl)cn2)cc1 do in these assays?
MrgX1 antagonist: inactive; RGS4 act: inactive; RGS4 block: inactive; MrgX1 agonist: inactive; MrgX1 PAM: inactive

How did O=c1cc(N2CCCCC2)c(-c2ccccc2)nn1Cc1ccc(Cl)cc1Cl do in these assays?
MrgX1 antagonist: inactive; RGS4 act: -8.7*; RGS4 block: inactive; MrgX1 agonist: inactive; MrgX1 PAM: inactive

Results for Cc1ccc(S(=O)(=O)Nc2cccc(C(=O)NCC(c3ccccc3)N(C)C)c2)cc1F (stereo not drawn) ?
MrgX1 antagonist: inactive; RGS4 act: -7.5*; RGS4 block: inactive; MrgX1 agonist: inactive; MrgX1 PAM: inactive

How did CCC(NC(=S)NCc1ccc(F)cc1)c1ccccc1 (stereo not drawn) do in these assays?
MrgX1 antagonist: -5.7*; RGS4 act: inactive; RGS4 block: inactive; MrgX1 agonist: inactive; MrgX1 PAM: inactive

What do the screens show for `COC(=O)c1cc2c(ccc3ccccc32)oc1=O`?
MrgX1 antagonist: inactive; RGS4 act: inactive; RGS4 block: inactive; MrgX1 agonist: inactive; MrgX1 PAM: inactive

How did Cn1c(=O)oc2cc(S(=O)(=O)NCCC(=O)N3CCN(c4ccccc4F)CC3)ccc21 do in these assays?
MrgX1 antagonist: inactive; RGS4 act: inactive; RGS4 block: inactive; MrgX1 agonist: inactive; MrgX1 PAM: inactive

How did CC1CC(N(C(=O)c2ccco2)c2ccccc2)c2ccccc2N1 (stereo not drawn) do in these assays?
MrgX1 antagonist: inactive; RGS4 act: inactive; RGS4 block: inactive; MrgX1 agonist: inactive; MrgX1 PAM: 6.5*

Results for Cc1c(C(=O)NCCCN2CCOCC2)oc2ccc(S(=O)(=O)N3CCOCC3)cc12 ?
MrgX1 antagonist: inactive; RGS4 act: inactive; RGS4 block: inactive; MrgX1 agonist: inactive; MrgX1 PAM: inactive
